Experimental data from different studies.
Each line is one published result; the experiments were not run side by side.
Target: RAC-gamma serine/threonine-protein kinase (AKT3, Homo sapiens, UniProt Q9Y243)

SMILES | test | setting | endpoint | result
Cn1nc(C(=O)NCc2ccc(C(=O)O)cc2)cc1-c1ccc2[nH]ccc2c1 | cell-free assay, competition with immobilised ligand | 0.1 µM | remaining binding | 88%
Cc1cc(NC(=O)c2cccc3cc(-c4cccc5[nH]nc(N)c45)ccc23)ccc1F | enzyme activity, inhibitor | 0.1 µM | activity vs control | 90%
CCN1CCC2(CC1)NC(=O)c1c(c3ccc(Cl)c(Cl)c3n1C)C2C#N (racemic) | thermal stability, DSF | 10 µM | ΔTm | -0.2 °C
FC(F)(F)c1ccc2c(c1)nc(-c1cccnc1)n2C1CC1 | cell-free assay, competition with immobilised ligand | 1 µM | remaining binding | 100%
N#CCCc1ccc2c(c1)-c1[nH]c3ccc([N+](=O)[O-])cc3c1CC(=O)N2 | cell-free assay | 0.5 µM | remaining signal | 95.5%
CO[C@@H](C)c1c(Nc2ccc([C@H](N(C)C(=O)C3CCS(=O)(=O)CC3)C(F)(F)F)cc2)cnc2cc(Cl)nn12 | cell-free assay, competition with immobilised ligand | 1 µM | remaining binding | 100%
CNC(=O)c1cc(Oc2ccc(NC(=O)Nc3ccc(Cl)c(C(F)(F)F)c3)cc2)ccn1 | enzyme activity, inhibitor | 10 µM | inhibition | -1%
C#Cc1cccc(Nc2ncnc3cc(OCCOC)c(OCCOC)cc23)c1 | cell-free assay | 0.5 µM | remaining signal | 74.6%
Cn1nc(C(F)(F)F)cc1-c1cnc(N2CCc3cc(S(=O)(=O)Nc4c(F)cc(Cl)cc4F)cc(N4CCCC4=O)c32)nc1 | cell-free assay, competition with immobilised ligand | 1 µM | remaining binding | 84%
CC1(C)NC(=O)c2[nH]c3c(Cl)c(Cl)ccc3c2C1C#N (centres unmarked) | thermal stability, DSF | 10 µM | ΔTm | 0 °C
CC(=O)N1CCC(c2ccc(C(=O)NC3=NCCN3)cc2C(F)(F)F)CC1 | cell-free assay, competition with immobilised ligand | 1 µM | remaining binding | 100%
CNc1cccc2cc(C(=O)Nc3ccc(C(=O)O)cc3)c(=O)[nH]c12 | enzyme activity, inhibitor | 10 µM | inhibition | 5.8%
O=C1Nc2ccc(Cl)cc2C1=Cc1cc(Cl)c(O)c(Cl)c1 | cell-free assay | 0.5 µM | remaining signal | 96.9%
Cn1c2c(c3ccc(Cl)c(Cl)c31)C(C#N)C1(CCOCC1)NC2=O (centres unmarked) | thermal stability, DSF | 10 µM | ΔTm | -0.1 °C
CN(C)CC#Cc1ccc(OCCCc2sc(N3CCc4cccc(C(=O)Nc5nc6ccccc6s5)c4C3)nc2C(=O)O)c(F)c1 | cell-free assay, competition with immobilised ligand | 1 µM | remaining binding | 100%
Cn1c2c(Cl)c(Cl)ccc2c2cc(N)[nH]c(=O)c21 | thermal stability, DSF | 10 µM | ΔTm | 0.3 °C

SMILES | test | setting | endpoint | result
CCCOc1ccc(OC)c(F)c1C(=O)c1ccc(C(=O)N[C@@H]2CNC[C@H]2NC(=O)c2ccc3[nH]ncc3c2)cc1 | enzyme activity, inhibitor | 0.75 µM | remaining activity | 39%
O=C1NC(=O)c2cc(Nc3ccc(F)cc3)c(Nc3ccc(F)cc3)cc21 | cell-free assay | 0.5 µM | remaining signal | 100%
CCCS(=O)(=O)Nc1ccc(F)c(C(=O)c2c[nH]c3ncc(-c4ccc(Cl)cc4)cc23)c1F | enzyme activity, inhibitor | 1 µM | inhibition | < 10%
CS(=O)(=O)N1CCCC(NC(=O)[C@H](CCC2CCCCC2)NC(=O)c2ccc(CNC(=O)c3cnc4ccccn34)cc2)C1 (some centres unmarked) | cell-free assay, competition with immobilised ligand | 0.1 µM | remaining binding | 100%
O=C(Nc1cnn(-c2csc(C(=O)NC3COC3)c2)c1)Nc1ccccc1Cl | enzyme activity, inhibitor | 5 µM | remaining activity | 87.3%
COc1cc2ncnc(Nc3ccc(Oc4ccccc4)c(C)c3C)c2cc1OC | enzyme activity, inhibitor | 1 µM | inhibition | 1%
Cc1c(NC(=O)c2cc(C(N)=O)nc3cc(F)ccc23)c(C(F)(F)F)nn1Cc1ccc(C#N)cc1 | cell-free assay, competition with immobilised ligand | 1 µM | remaining binding | 81%
CC(C)(C)c1nc(-c2cccc(NS(=O)(=O)c3c(F)cccc3F)c2F)c(-c2ccnc(N)n2)s1 | enzyme activity, inhibitor, radiometric | 1 µM | remaining activity | 80%
Nc1ncnc2occ(-c3ccc(NC(=O)Nc4cc(C(F)(F)F)ccc4F)cc3)c12 | cell-free assay, inhibitor | 20 µM | remaining signal | 85%
Cn1c2c(c3ccc(Cl)c(Cl)c31)C(C#N)C(C)(C)NC2=O (centres unmarked) | thermal stability, DSF | 10 µM | ΔTm | -0.2 °C
COc1cc(F)ccc1-c1ncnc(Nc2cccc(C[S@](C)(=N)=O)c2)n1 | enzyme activity, inhibitor | 10 µM | activity vs control | 100%
O=C(Nc1cnn(-c2csc(C(=O)NC3COC3)c2)c1)Nc1c(F)cccc1Cl | enzyme activity, inhibitor | 5 µM | remaining activity | 97.6%
Cn1c2c(c3ccc(Cl)c(Cl)c31)C(C#N)C1(CCNCC1)NC2=O (racemic) | thermal stability, DSF | 10 µM | ΔTm | -0.1 °C
CCN(CC)c1ccc(C2=NNC(=O)CC2C)cc1[N+](=O)[O-] (centres unmarked) | enzyme activity, inhibitor | 10 µM | remaining activity | 91%
Cn1c2c(c3ccc(Cl)c(Cl)c31)C(C#N)C1(CCCC1)NC2=O (centres unmarked) | thermal stability, DSF | 10 µM | ΔTm | -0.1 °C
COc1cc(Nc2c(C#N)cnc3cc(OCCCN4CCN(C)CC4)c(OC)cc23)c(Cl)cc1Cl | cell-free assay | 0.5 µM | remaining signal | 90.7%
